Experimental data as given in publication PMC8952960 (Nature chemistry, 2021).
Each block holds one compound with its values, some of them ahead of it.

Columns and labels:
[1] = molecular target: T1, K53 of GSTT2B (Homo sapiens, UniProt P0CG30); assay: competitive isoTOP-ABPP; format: binding
T1 sequence (P0CG30 1-244): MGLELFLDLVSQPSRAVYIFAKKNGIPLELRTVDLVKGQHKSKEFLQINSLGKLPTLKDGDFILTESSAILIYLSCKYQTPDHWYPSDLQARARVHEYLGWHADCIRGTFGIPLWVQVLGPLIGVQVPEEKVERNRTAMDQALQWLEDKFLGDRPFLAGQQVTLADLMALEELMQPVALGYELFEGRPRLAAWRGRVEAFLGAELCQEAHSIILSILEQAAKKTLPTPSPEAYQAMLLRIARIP
Procedure, shortened: (§1)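 Human cancer cell (MDA-MB-231, Ramos) soluble or membrane fractions at 1.8 mg·mL⁻¹, or live cells, were exposed to test compound or DMSO. Proteomes were then labelled with lysine probe 1 (100 µM, 1 h, 23 °C). Compound samples were clicked to light and DMSO samples to heavy TEV-biotin tags, then streptavidin-enriched, trypsinised, TEV-released and analysed by MS. R was taken as the median peptide ratio per lysine.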

[2] = molecular target: K351R mutant of Ku70 with Ku80 (Homo sapiens, UniProt P12956, K351R); assay: Ku70/Ku80 heterodimerization assay, K351R mutant of Ku70; format: biochemical
Procedure, shortened: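 FLAG-Ku70 (WT or K351R) HEK293T lysates were sonicated in 1% NP-40 buffer with protease inhibitors and normalised to 1.0 mg·mL⁻¹. They were treated with test compound or DMSO (1 h, 23 °C), then mixed with WT Ku80 lysate (1.0 mg·mL⁻¹, 1 h, 23 °C). Anti-FLAG co-IP (1 h, 4 °C) and four washes in 0.2% NP-40 buffer followed, with anti-HA immunoblot read-out.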

[3] = molecular target: K351 of XRCC6 (Ku70) (Homo sapiens, UniProt P12956); assay: competitive isoTOP-ABPP, XRCC6; format: binding
Procedure, shortened: as §1

[4] = molecular target: Ku70/Ku80 heterodimer (Homo sapiens, UniProt P12956); assay: Ku70/Ku80 heterodimerization assay; format: biochemical; conditions: pre-treatment of recombinantly expressed Ku70
[5] = molecular target: preformed Ku70-Ku80 complex (Homo sapiens, UniProt P12956); assay: treatment of preformed Ku70-Ku80 complex; format: biochemical; conditions: 1 h, 23 °C
Procedure, shortened: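 Lysates of HEK293T cells co-expressing WT Ku80 with WT or K351R Ku70 were first anti-Flag co-immunoprecipitated (1 h, 4 °C). The captured complex was then exposed to test compound or DMSO at the stated concentrations (1 h, 23 °C), washed, and analysed by Western blot. Blots represent four independent experiments.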

[6] = molecular target: T2, WT-CPOX (K404) (Homo sapiens, UniProt P36551); format: binding; conditions: compounds 50 µM, 1 h; gel-ABPP
T2 sequence (P36551 111-454): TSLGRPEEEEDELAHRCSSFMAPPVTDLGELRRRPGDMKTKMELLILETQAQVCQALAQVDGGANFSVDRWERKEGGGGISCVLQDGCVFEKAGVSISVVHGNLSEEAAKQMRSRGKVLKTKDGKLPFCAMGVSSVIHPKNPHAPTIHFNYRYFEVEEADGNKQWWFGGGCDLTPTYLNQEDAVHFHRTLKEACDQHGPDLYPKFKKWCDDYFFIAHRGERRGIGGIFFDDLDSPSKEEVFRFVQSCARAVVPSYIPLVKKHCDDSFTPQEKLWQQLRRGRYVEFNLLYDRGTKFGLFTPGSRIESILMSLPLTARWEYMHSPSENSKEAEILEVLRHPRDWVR

[7] = molecular target: T3, K404 of CPOX (Homo sapiens, UniProt P36551); assay: competitive isoTOP-ABPP with probe P1, CPOX lysines; format: binding; conditions: R ≥ 4 defines liganded
T3 sequence (P36551 111-454): T2 sequence (P36551 111-454)
Procedure, shortened: as §1

Chain of K351R mutant of Ku70 with Ku80 (P12956 whole entry K351R): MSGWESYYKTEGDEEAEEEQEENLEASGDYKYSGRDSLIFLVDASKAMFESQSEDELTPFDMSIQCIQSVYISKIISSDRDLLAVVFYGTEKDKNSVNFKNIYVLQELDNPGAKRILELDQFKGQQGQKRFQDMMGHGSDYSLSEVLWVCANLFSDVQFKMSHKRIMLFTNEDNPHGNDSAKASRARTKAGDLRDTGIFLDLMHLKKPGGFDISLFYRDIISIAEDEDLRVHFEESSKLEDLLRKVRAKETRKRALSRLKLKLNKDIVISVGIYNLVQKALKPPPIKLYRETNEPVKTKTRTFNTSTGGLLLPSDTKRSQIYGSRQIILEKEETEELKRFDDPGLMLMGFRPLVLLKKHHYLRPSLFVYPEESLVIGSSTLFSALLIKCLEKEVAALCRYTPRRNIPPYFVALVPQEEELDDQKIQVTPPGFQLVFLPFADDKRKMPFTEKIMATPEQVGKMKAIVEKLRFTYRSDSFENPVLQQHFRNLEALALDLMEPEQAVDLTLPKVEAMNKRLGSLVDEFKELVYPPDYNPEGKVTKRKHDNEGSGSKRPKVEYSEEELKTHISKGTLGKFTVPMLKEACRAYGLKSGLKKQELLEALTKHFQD
Chain of preformed Ku70-Ku80 complex (P12956 whole entry, one chain of several): as the sequence (P12956 whole entry K351R) above, with R351K counted along it
Chain of Ku70/Ku80 heterodimer (P12956 whole entry, one chain of several): as the sequence (P12956 whole entry K351R) above, with R351K counted along it
Chain of K351 of XRCC6 (Ku70) (P12956 whole entry): as the sequence (P12956 whole entry K351R) above, with R351K counted along it

SMILES: O=C(ON1C(=O)c2ccccc2C1=O)c1cc(C(F)(F)F)cc(C(F)(F)F)c1 [Compound 12a]
engagement of K53 of GSTT2B by chemical proteomics [1]: engaged

SMILES: O=c1[nH]c2ccccc2c(=O)o1 [Compound 11e]
blockade of co-immunoprecipitation of K351R mutant of Ku70 with Ku80 [2]: Neither 11e nor 33e blocked
liganding of K351 of XRCC6 [3]: liganded
blockade of Ku70 co-immunoprecipitation with Ku80 [4]: blocked co-immunoprecipitation with Ku80 in a concentration-dependent manner
effect on preformed Ku70-Ku80 complex [5]: does not block

blockade of P4 labelling of WT-CPOX [6]: partially blocked
R value (DMSO/compound) for K404 of CPOX [7]: 3.3
SMILES: O=Cc1c(O)cc(O)cc1O [Compound 28p]
